# Results from different studies.
# Lines come from different studies, so protocols differ.
SMILES,species,medium,route,dose,time,setting,concentration
Cc1ccc([N+](=O)[O-])cc1S(=O)(=O)n1c(C)nc2ccccc21,mouse,liver,intraperitoneal,30 mg/kg,24 h,,3100 nM
O=c1cc(-c2ccccc2)oc2c(O)c(O)ccc12,male CD-1 mouse,brain,oral,50 mg/kg,30 min,,18 ng/g
[2H]c1c([2H])c([2H])c(-c2ccc([C@H](Cn3ccnc3)NC(=O)c3ccc(-c4nnc(-c5ccccc5)o4)cc3)c(Cl)c2)c([2H])c1[2H],BALB/c mouse,liver,oral,25 mg/kg,4 h,single dose,17000 nM
CC(C)Cc1nn(C)c(=O)c2c(SCCCO)n(Cc3cccc4ccccc34)cc12,mouse,lung,intraperitoneal,20 mg/kg,7 days,single dose,0 nM
COc1cc(F)c([C@@H]2CNC(=O)[C@H]2NC(=O)Nc2ccccc2)c(F)c1,C57BL/6 mouse,plasma,oral,3 mg/kg,2 h,,84 nM
O=S(=O)(c1cccc(C(F)(F)F)c1)N1c2cc(OCc3c(Cl)cncc3Cl)ccc2CC1C(F)(F)F (centres unmarked),mouse,plasma,intraperitoneal,10 mg/kg,2 h,,600 nM
O=c1nc(N2CCN(CC3CCCCC3)CC2)sc2c([N+](=O)[O-])cc(C(F)(F)F)cc12,CD-1 mouse,lung,oral,100 mg/kg,4 h,,620 ng/mL
COc1cc(C)c(Sc2cnc(NC(=O)c3ccc(N4CCN(CCCCCCCNC(=O)COc5cccc6c5C(=O)N(C5CCC(=O)NC5=O)C6=O)CC4)cc3)s2)cc1C(=O)N1CCN(C(C)=O)CC1 (centres unmarked),male C57BL/6 mouse,plasma,intraperitoneal,10 mg/kg,8 h,single dose,~100 nM
CC(C)(Nc1nc(-c2ccccn2)nc2ccccc12)c1ccccn1,female BALB/c mouse,plasma,intravenous,1 mg/kg,1 h,,487 ng/mL
O=C(N/N=C/c1ccc2ccccc2c1)c1ccc(O)cc1,male C57BL/6 mouse,plasma,intraperitoneal,30 mg/kg,2 h,,~200 nM
Cc1ccc(-c2cccc3cnc(Nc4ccc(C(=O)N5CCOCC5)cc4)nc23)cn1,mouse,plasma,intraperitoneal,10 mg/kg,2 h,,0 nM
C[C@]12C[C@@]34C=CC(=O)[C@@](C)(CCC(=O)Nc5c(O)ccc(C(=O)O)c5O)[C@@H]3[C@H](C[C@@H]1C4)O2,male C57BL/6 mouse,plasma,intravenous,3 mg/kg,5 min,single dose,20000 nM
O=S(=O)(c1ccc(-c2ccc3nccc(Nc4ccncn4)c3c2)cc1)N1CCOCC1,female BALB/c mouse,plasma,intraperitoneal,10 mg/kg,15 min,,4460 ng/mL
c1ccc(-c2nc(N3CCC(c4ccccn4)C3)c3ccccc3n2)nc1 (centres unmarked),female BALB/c mouse,plasma,oral,50 mg/kg,2 h,,2730 ng/mL
CSc1cc(Oc2ccnc3[nH]c(=O)cnc23)ccc1NC(=O)Nc1cc(C(C)(C)C)nn1-c1ccccc1,BALB/c mouse,plasma,oral,10 mg/kg/day,14 h,,~1000 nM
O=S(=O)(c1cccc(C(F)(F)F)c1)N1CCc2ccc(OCc3c(Cl)cncc3Cl)cc21,mouse,plasma,intraperitoneal,10 mg/kg,4 h,,620 nM
Cc1c2ccnc(C(=O)N[C@H](C)CN(C)C)c2cc2c3cc(O)ccc3n(C)c12,male C57BL/6 mouse,brain,intraperitoneal,10 mg/kg,2 h,single dose,80 nM
CC(C)CN(C[C@@H](O)[C@H](Cc1ccccc1)NC(=O)O[C@H]1CO[C@H]2OCC[C@H]21)S(=O)(=O)c1ccc(N)cc1,BALB/c mouse,brain,intravenous,2.5 mg/kg,3 h,,1.19 ng/g
COc1ccc2[nH]c3c(C)c4ccnc(C(=O)N[C@H](C)CN(C)C)c4cc3c2c1,male C57BL/6 mouse,plasma,intraperitoneal,10 mg/kg,2 h,single dose,40 nM
O=S(=O)(c1cccc(C(F)(F)F)c1)N1CCc2ccc(OCc3c(F)cncc3Cl)cc21,mouse,plasma,intraperitoneal,10 mg/kg,2 h,,410 nM
O=C(O)C1CCN(c2ncc(-c3ccc4c(c3)OCCCO4)s2)CC1,male Swiss mouse,plasma,oral,30 mg/kg,8 h,single dose,4540 ng/mL
O=S(=O)(c1cccc(C(F)(F)F)n1)N1CCc2ccc(OCc3c(F)cccc3Cl)cc21,mouse,plasma,intraperitoneal,10 mg/kg,2 h,,290 nM
CC(C)Oc1cccc(-c2cnc(N3CCC(C(N)=O)CC3)s2)c1,male Swiss mouse,plasma,oral,30 mg/kg,24 h,single dose,20.6 ng/mL
